Test results as given in ChEMBL document CHEMBL1221168, “Activity-based probes that target diverse cysteine protease families” (Nat Chem Biol, 2005).
Calls of active or inactive are those of the source. No cut-off for these calls is given here.

Columns and labels:
[1] = molecular target: T1, Procathepsin L (Rattus norvegicus) (UniProt P07154); assay: Binding affinity to cathepsin L in crude rat liver homogenates assessed as protein labeling; type: tissue-based; conditions: tested as the 125I-labelled form
T1 sequence (whole entry): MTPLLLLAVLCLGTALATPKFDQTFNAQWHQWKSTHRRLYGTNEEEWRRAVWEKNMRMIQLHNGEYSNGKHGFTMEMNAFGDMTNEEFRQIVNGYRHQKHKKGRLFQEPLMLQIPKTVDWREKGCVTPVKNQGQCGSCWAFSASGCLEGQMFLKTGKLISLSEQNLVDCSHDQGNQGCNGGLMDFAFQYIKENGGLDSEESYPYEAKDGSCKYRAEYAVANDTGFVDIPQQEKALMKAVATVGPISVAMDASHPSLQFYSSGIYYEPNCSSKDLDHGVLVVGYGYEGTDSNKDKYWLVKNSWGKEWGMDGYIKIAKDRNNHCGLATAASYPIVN

Cathepsin B = Cathepsin B (Rattus norvegicus, UniProt P00787); assay: Binding affinity to cathepsin B in crude rat liver homogenates using [125I]DCG-04 based competition protein labeling by SDS-PAGE method; type: tissue-based
Procedure, shortened: (§1)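 Rat liver lysate (50 µg protein in 50 mM sodium acetate, 2 mM DTT, 5 mM MgCl2, pH 5.5) was preincubated with compound from 50 mM DMSO stocks for 30 min at room temperature. [125I]DCG-04 (10^6 c.p.m.) was then added for 45 min at room temperature. Bands were resolved by SDS-PAGE, imaged and quantified, and IC50 was taken from the linear portion of the signal versus inhibitor concentration plot.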

Pro-cathepsin H = molecular target: T2, Pro-cathepsin H (Rattus norvegicus, UniProt P00786); assay: Binding affinity to cathepsin H in crude rat liver homogenates using [125I]DCG-04 based competition protein labeling by SDS-PAGE method; type: tissue-based; procedure, shortened: as §1
T2 sequence (P00786 whole entry): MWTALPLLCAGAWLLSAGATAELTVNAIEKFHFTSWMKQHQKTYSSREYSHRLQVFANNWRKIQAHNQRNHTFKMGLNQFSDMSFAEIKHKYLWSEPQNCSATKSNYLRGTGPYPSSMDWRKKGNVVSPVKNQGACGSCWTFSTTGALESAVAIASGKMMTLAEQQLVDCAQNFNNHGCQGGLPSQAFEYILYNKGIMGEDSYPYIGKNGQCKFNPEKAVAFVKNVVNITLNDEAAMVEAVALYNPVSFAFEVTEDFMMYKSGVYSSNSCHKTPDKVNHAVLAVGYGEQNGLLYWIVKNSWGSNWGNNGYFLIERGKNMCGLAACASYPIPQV

Cathepsin J = molecular target: T3, Cathepsin J (Rattus norvegicus, UniProt Q63088); assay: Binding affinity to cathepsin J in crude rat liver homogenates using [125I]DCG-04 based competition protein labeling by SDS-PAGE method; type: tissue-based; procedure, shortened: as §1
T3 sequence (Q63088 whole entry): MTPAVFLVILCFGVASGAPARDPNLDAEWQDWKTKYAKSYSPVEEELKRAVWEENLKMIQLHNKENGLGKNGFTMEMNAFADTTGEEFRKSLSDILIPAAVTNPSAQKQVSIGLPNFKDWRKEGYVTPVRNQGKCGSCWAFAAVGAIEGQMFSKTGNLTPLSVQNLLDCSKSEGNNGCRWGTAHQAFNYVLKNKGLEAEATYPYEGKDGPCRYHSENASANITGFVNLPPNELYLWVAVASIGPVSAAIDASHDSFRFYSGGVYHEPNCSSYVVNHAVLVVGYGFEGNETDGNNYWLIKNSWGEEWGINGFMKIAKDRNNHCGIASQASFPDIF

Dipeptidyl peptidase 1 = molecular target: T4, Dipeptidyl peptidase 1 (Rattus norvegicus, UniProt P80067); assay: Binding affinity to cathepsin C in crude rat liver homogenates using [125I]DCG-04 based competition protein labeling by SDS-PAGE method; type: tissue-based; procedure, shortened: as §1
T4 sequence (P80067 whole entry): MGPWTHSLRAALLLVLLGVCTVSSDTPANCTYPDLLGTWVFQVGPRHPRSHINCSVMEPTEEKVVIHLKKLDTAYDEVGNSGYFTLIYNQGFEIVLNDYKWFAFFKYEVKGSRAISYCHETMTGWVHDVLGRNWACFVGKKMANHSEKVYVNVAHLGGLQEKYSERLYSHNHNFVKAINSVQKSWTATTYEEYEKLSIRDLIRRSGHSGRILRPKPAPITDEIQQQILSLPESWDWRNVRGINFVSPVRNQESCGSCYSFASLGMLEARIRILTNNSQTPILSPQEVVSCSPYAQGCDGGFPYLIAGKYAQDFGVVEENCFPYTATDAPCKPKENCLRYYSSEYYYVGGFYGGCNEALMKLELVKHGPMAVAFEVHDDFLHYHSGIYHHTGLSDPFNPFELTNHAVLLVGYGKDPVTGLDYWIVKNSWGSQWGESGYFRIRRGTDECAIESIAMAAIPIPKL

[2] = molecular target: Cathepsin Z (Rattus norvegicus) (UniProt Q9R1T3); assay: Binding affinity to cathepsin Z in crude rat liver homogenates using [125I]DCG-04 based competition protein labeling up to 50 uM by SDS-PAGE method; type: tissue-based; procedure, shortened: as §1
Cathepsin Z = Cathepsin Z (Rattus norvegicus, UniProt Q9R1T3); assay: Binding affinity to cathepsin Z in crude rat liver homogenates using [125I]DCG-04 based competition protein labeling by SDS-PAGE method; type: tissue-based; procedure, shortened: as §1
[3] = molecular target: Arg-gingipain-1 proteinase (Porphyromonas gingivalis) (UniProt Q51816); assay: Binding affinity to Arg-gingipain in total lcrude cell lysates of Porphyromonas gingivalis assessed as protein lebeling; conditions: tested as the 125I-labelled form
[4] = molecular target: Lys-gingipain (Porphyromonas gingivalis (strain ATCC 33277 / DSM 20709 / JCM 12257)) (UniProt B2RLK2); assay: Binding affinity to Lys-gingipain in total lcrude cell lysates of Porphyromonas gingivalis assessed as protein lebeling; conditions: tested as the 125I-labelled form
[5] = molecular target: T5, Pro-cathepsin H (Rattus norvegicus) (UniProt P00786); assay: Binding affinity to cathepsin H in crude rat liver homogenates using [125I]DCG-04 based competition protein labeling up to 50 uM by SDS-PAGE method; type: tissue-based; procedure, shortened: as §1
T5 sequence (whole entry): T2 sequence (P00786 whole entry)

[6] = molecular target: T6, Cathepsin J (Rattus norvegicus) (UniProt Q63088); assay: Binding affinity to cathepsin J in crude rat liver homogenates using [125I]DCG-04 based competition protein labeling up to 50 uM by SDS-PAGE method; type: tissue-based; procedure, shortened: as §1
T6 sequence (whole entry): T3 sequence (Q63088 whole entry)

[7] = molecular target: T7, Dipeptidyl peptidase 1 (Rattus norvegicus) (UniProt P80067); assay: Binding affinity to cathepsin C in crude rat liver homogenates using [125I]DCG-04 based competition protein labeling up to 50 uM by SDS-PAGE method; type: tissue-based; procedure, shortened: as §1
T7 sequence (whole entry): T4 sequence (P80067 whole entry)

[8] = molecular target: Cathepsin B (Rattus norvegicus) (UniProt P00787); assay: Binding affinity to cathepsin B in crude rat liver homogenates using [125I]DCG-04 based competition protein labeling up to 50 uM by SDS-PAGE method; type: tissue-based; procedure, shortened: as §1

Question: `CC(=O)N[C@@H](CCCCNC(=O)CCCCC1SC[C@H]2NC(=O)N[C@@H]12)C(=O)N[C@@H](Cc1ccc(O)c(I)c1)C(=O)NCCCCCC(=O)NCC(=O)COC(=O)c1c(C)cccc1C` (stereo partly specified) was tested. Which Activity [1] did it give?
Answer: Its Activity is “Active”.

Question: How did the IC50 (Cathepsin B) turn out when `Cc1cccc(C)c1C(=O)OCC(=O)CNC(=O)[C@H](CC(C)C)NC(=O)OCc1ccccc1` was run?
Answer: Its IC50 is 0.92 µM.

Question: What about the IC50 (Pro-cathepsin H) of the same compound?
Answer: The IC50 was 7.9 µM.

Question: And the IC50 (Cathepsin J)?
Answer: Its IC50 is 49 µM.

Question: And the IC50 (Dipeptidyl peptidase 1)?
Answer: Its IC50 is 49 µM.

Question: And the inhibition [2]?
Answer: Its inhibition is “inactive”.

Question: How did the IC50 (Cathepsin B) turn out when `CC(=O)N[C@@H](Cc1ccc(O)cc1)C(=O)N[C@@H](Cc1ccccc1)C(=O)N[C@@H](CCCNC(=N)N)C(=O)COC(=O)c1c(C)cccc1C` was run?
Answer: The IC50 was 0.0073 µM.

Question: What about the IC50 (Cathepsin Z) of the same compound?
Answer: The IC50 was 4.7 µM.

Question: And the IC50 (Pro-cathepsin H)?
Answer: Its IC50 is 12 µM.

Question: And the IC50 (Cathepsin J)?
Answer: Its IC50 is 3.6 µM.

Question: And the IC50 (Dipeptidyl peptidase 1)?
Answer: Its IC50 is 3.6 µM.

Question: Which Activity [3] does the source give for `CC(=O)N[C@@H](CCCCNC(=O)CCCCC1SC[C@H]2NC(=O)N[C@@H]12)C(=O)N[C@@H](Cc1ccc(O)c(I)c1)C(=O)NCCCCCC(=O)N[C@@H](CCCCN)C(=O)COC(=O)c1c(C)cccc1C` (stereo partly specified) here?
Answer: The Activity was “Active”.

Question: What about the Activity [4] of the same compound?
Answer: Its Activity is “Active”.

Question: What does the source list for `CC(=O)N[C@@H](CCCCNC(=O)CCCCC1SC[C@H]2NC(=O)N[C@@H]12)C(=O)N[C@@H](Cc1ccc(O)c(I)c1)C(=O)NCCCCCC(=O)N[C@@H](CCCNC(=N)N)C(=O)COC(=O)c1c(C)cccc1C` (stereo partly specified)?
Answer: Activity [3]: Active; Activity [4]: Active

Question: Which Activity [1] does the source give for `CC(=O)N[C@@H](CCCCNC(=O)CCCCC1SC[C@H]2NC(=O)N[C@@H]12)C(=O)N[C@@H](Cc1ccc(O)c(I)c1)C(=O)NCCCCCC(=O)N[C@@H](CC(C)C)C(=O)COC(=O)c1c(C)cccc1C` (stereo partly specified) here?
Answer: Its Activity is “Active”.

Question: `COc1ccc(C(=O)ONC(=O)CNC(=O)[C@H](Cc2ccccc2)NC(=O)OCc2ccccc2)cc1` was tested. Which IC50 (Cathepsin B) did it give?
Answer: The IC50 was 1.2 µM.

Question: And the IC50 (Cathepsin Z)?
Answer: Its IC50 is 1.5 µM.

Question: What about the IC50 (Pro-cathepsin H) of the same compound?
Answer: Its IC50 is 6.6 µM.

Question: What about the IC50 (Cathepsin J) of the same compound?
Answer: Its IC50 is 8.3 µM.

Question: What about the IC50 (Dipeptidyl peptidase 1) of the same compound?
Answer: Its IC50 is 8.3 µM.

Question: Which IC50 (Cathepsin B) does the source give for `Cc1cccc(C)c1C(=O)OCC(=O)[C@H](CCCN=C(N)N)NC(=O)[C@H](Cc1ccccc1)NC(=O)OCc1ccccc1` here?
Answer: The IC50 was 0.015 µM.

Question: For `Cc1cccc(C)c1C(=O)OCC(=O)[C@H](CCCNC(=N)N)NC(=O)[C@H](Cc1ccccc1)NC(=O)OCc1ccccc1`, which inhibition [2] is on record?
Answer: The inhibition was “inactive”.

Question: What about the inhibition [5] of the same compound?
Answer: The inhibition was “inactive”.

Question: And the inhibition [6]?
Answer: Its inhibition is “inactive”.

Question: What about the inhibition [7] of the same compound?
Answer: The inhibition was “inactive”.

Question: For `CC(=O)N[C@@H](Cc1ccc(O)cc1)C(=O)N[C@@H](Cc1ccccc1)C(=O)NCC(=O)COC(=O)c1c(C)cccc1C`, which IC50 (Cathepsin B) is on record?
Answer: The IC50 was 0.22 µM.

Question: And the IC50 (Cathepsin Z)?
Answer: Its IC50 is 39 µM.

Question: And the IC50 (Pro-cathepsin H)?
Answer: The IC50 was 7.9 µM.

Question: And the IC50 (Cathepsin J)?
Answer: The IC50 was 6.4 µM.

Question: And the IC50 (Dipeptidyl peptidase 1)?
Answer: Its IC50 is 6.4 µM.

Question: Which results are given for `COc1ccc(C(=O)OCC(=O)CNC(=O)[C@H](Cc2ccccc2)NC(=O)OCc2ccccc2)cc1`?
Answer: inhibition [8]: inactive; inhibition [2]: inactive; inhibition [5]: inactive; inhibition [6]: inactive; inhibition [7]: inactive

Question: How did the IC50 (Cathepsin B) turn out when `Cc1cccc(C)c1C(=O)OCC(=O)CNC(=O)[C@H](Cc1ccccc1)NC(=O)OCc1ccccc1` was run?
Answer: Its IC50 is 0.12 µM.

Question: What about the inhibition [2] of the same compound?
Answer: The inhibition was “inactive”.

Question: And the inhibition [5]?
Answer: The inhibition was “inactive”.

Question: And the inhibition [6]?
Answer: Its inhibition is “inactive”.

Question: And the inhibition [7]?
Answer: Its inhibition is “inactive”.
